The target of assay [1] is Transient receptor potential cation channel subfamily V member 1 (Homo sapiens, UniProt Q8NER1). Nature of the assay: Competitive antagonist activity at […] Wistar rat DRG neurons assessed as inhibition of CAP-induced intracellular Ca2+ influx at 100 uM preincubated for 3 mins followed by CAP challenge. It is filed as cell-based. Summed up:
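Primary DRG neurons from 4-week-old Wistar rats, collagenase-dissociated, cultured with NGF 24−36 h. Fluo-4 Ca2+ imaging with superfusion of 0.1 μM capsaicin and 100 μM compound.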

In assay [2] the target is T1, Transient receptor potential cation channel subfamily V member 2 (Homo sapiens) (UniProt Q9Y5S1).
T1 sequence (whole entry): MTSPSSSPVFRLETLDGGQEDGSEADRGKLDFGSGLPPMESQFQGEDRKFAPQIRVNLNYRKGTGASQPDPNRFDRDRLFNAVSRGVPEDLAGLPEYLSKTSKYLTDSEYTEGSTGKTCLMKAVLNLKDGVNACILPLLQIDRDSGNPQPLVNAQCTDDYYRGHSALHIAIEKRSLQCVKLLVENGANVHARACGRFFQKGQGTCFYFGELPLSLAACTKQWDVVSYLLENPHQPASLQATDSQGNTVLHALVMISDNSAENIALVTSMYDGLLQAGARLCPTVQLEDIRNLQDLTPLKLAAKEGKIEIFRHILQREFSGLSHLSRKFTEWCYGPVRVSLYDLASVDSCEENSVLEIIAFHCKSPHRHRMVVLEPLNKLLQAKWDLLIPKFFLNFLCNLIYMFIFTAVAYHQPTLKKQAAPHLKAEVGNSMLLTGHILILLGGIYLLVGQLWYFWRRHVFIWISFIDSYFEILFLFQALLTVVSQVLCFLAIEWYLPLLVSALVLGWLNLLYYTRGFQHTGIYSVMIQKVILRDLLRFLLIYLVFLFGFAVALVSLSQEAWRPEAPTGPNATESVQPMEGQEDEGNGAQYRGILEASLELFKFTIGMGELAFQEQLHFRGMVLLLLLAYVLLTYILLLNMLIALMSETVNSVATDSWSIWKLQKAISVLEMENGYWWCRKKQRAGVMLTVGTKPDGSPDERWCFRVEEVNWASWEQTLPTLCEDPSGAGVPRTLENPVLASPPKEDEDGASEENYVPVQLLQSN
Nature of the assay: Antagonist activity at human TRPV2 expressed in HEK293T cells assessed as LPC-induced intracellular Ca2+ influx at 100 uM by Fluo-4 AM staining-based fluorescence analysis. The assay is classed as cell-based. The settings on record: HEK-293T. Summed up: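 hTRPV2 transiently transfected into HEK293T, seeded 6 h after transfection and used 18 h later. Fluo-4 loading in probenecid-free buffer, 37 °C. Agonist 30 and 40 μM LPC; ruthenium red 5 μM as reference blocker; 100 μM compound given alone or pretreated 3 min. Read-out ΔF/F0 (%).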

For assay [3], the target named is Transient receptor potential cation channel subfamily A member 1 (Homo sapiens, UniProt O75762). Nature of the assay: Agonist activity at TRPA1 isolated from human W138 cells expressed in HEK293T cells assessed as intracellular Ca2+ influx at 100 uM by Fluo-4 AM staining-based fluorescence analysis in presence of antagonist HC-030031. It is filed as cell-based. Summed up: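 Tetracycline-induced (1 μg/mL) stable hTRPA1 in HEK T-REx cells, Fluo-4 AM loaded (3 μM, 1 h, 37 °C) in HEPES buffer pH 7.4 with probenecid; Ca2+ read at 37 °C. Compound 0.01−100 μM; HC-030031 30 μM pretreated 3 min. Responses as % of 5 μM ionomycin or of 100 μM AITC; TREx cells without TRPA1 as control; n = 4−8.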

The target of assay [4] is T2, Transient receptor potential cation channel subfamily V member 3 (Homo sapiens) (UniProt Q8NET8).
T2 sequence (whole entry): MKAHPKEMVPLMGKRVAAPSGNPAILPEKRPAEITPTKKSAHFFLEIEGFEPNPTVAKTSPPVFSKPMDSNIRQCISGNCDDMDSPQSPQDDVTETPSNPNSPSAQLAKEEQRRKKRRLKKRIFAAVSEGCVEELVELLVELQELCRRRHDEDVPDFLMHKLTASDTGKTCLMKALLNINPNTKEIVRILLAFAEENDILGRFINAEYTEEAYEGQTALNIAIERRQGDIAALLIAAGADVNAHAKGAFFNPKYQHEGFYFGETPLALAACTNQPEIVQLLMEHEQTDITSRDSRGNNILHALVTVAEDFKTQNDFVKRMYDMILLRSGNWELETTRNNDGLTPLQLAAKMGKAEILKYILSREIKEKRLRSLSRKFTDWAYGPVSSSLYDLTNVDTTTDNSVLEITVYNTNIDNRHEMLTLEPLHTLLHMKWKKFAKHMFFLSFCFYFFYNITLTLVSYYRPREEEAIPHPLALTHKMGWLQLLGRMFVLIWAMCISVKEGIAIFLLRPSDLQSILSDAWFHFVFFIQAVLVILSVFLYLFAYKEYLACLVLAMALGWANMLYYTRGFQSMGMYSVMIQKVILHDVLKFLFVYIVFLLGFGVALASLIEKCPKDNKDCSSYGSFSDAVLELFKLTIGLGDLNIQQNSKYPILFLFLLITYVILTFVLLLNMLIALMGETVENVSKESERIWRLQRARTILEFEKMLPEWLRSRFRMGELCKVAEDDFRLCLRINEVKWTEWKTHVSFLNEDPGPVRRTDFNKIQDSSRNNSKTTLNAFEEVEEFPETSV
Nature of the assay: Agonist activity at human TRPV3 expressed in HEK293T cells assessed as intracellular Ca2+ influx at 100 uM by Fluo-4 AM staining-based fluorescence analysis. It is filed as cell-based. The settings on record: HEK-293T. The method in brief: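 hTRPV3 transiently expressed in HEK293T; loading and assay at 25 °C, Fluo-4 with probenecid buffer pH 7.4. Agonist 100 and 300 μM menthol, 5 μM ruthenium red as reference; 100 μM compound alone or pretreated 3 min. Data as % of 1000 μM menthol.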

For assay [5], the target named is Transient receptor potential cation channel subfamily M member 8 (Mus musculus, UniProt Q8R4D5). Nature of the assay: Competitive antagonist at TRPM8 isolated from mouse dorsal root ganglion cells expressed in HEK T-REx cells assessed as inhibition of menthol-induced intracellular Ca2+ influx by Schlid plot analysis.
Assay [6] deals with Transient receptor potential cation channel subfamily M member 8 (Mus musculus) (UniProt Q8R4D5). The settings on record: Dorsal root ganglion, HEK T-REx, 100 uM.
The target is the same in assay [7]. To be noted: Dorsal root ganglion, HEK T-REx, 100 uM. The source holds these as a separate data set.
Assay [8] has the same target. The settings on record: Dorsal root ganglion, HEK T-REx, 100 uM. The source holds these as a separate data set.

Consider one compound from ChEMBL document CHEMBL3108739, “Activation and inhibition of thermosensitive TRP channels by voacangine, an alkaloid present in Voacanga africana, an African tree” (J Nat Prod, 2014).

Each structure is given as a SMILES string. Activity calls are given as the source filed them. No cut-off for these calls is given here.

Transient receptor potential cation channel subfamily M member 8 (Mus musculus), sequence (Q8R4D5 whole entry): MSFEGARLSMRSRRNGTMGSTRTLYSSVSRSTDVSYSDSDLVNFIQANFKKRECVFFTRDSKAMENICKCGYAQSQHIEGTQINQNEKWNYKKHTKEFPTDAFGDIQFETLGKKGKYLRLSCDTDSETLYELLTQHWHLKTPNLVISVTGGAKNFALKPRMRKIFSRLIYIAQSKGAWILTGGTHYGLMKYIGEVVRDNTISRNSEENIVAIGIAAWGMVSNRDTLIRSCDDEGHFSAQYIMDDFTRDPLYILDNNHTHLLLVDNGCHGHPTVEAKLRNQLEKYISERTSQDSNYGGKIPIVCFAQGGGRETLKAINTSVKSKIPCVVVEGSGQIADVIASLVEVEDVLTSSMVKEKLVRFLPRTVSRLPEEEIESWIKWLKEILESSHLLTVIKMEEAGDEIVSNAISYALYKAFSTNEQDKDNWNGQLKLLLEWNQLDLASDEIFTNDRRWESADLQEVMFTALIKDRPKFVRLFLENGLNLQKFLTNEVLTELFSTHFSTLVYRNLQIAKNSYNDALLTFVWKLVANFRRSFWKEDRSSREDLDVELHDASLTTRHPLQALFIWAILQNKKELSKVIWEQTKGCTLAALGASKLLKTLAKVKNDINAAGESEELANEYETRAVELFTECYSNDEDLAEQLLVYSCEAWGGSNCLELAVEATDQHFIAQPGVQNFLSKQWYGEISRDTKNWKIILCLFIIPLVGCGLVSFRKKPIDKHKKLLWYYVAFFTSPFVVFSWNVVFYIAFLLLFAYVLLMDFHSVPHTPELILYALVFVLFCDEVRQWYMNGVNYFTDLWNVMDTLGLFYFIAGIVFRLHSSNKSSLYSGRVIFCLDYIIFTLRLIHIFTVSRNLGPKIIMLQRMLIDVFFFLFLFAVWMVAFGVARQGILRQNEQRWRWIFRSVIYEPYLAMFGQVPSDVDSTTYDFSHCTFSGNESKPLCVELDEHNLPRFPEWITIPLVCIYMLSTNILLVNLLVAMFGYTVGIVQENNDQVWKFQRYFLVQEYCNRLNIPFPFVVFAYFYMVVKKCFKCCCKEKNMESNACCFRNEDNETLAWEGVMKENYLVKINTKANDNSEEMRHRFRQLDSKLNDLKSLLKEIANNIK
Transient receptor potential cation channel subfamily M member 8, sequence (Q8R4D5 whole entry): as above
Transient receptor potential cation channel subfamily V member 1, sequence (Q8NER1 whole entry, the tested form may be a part): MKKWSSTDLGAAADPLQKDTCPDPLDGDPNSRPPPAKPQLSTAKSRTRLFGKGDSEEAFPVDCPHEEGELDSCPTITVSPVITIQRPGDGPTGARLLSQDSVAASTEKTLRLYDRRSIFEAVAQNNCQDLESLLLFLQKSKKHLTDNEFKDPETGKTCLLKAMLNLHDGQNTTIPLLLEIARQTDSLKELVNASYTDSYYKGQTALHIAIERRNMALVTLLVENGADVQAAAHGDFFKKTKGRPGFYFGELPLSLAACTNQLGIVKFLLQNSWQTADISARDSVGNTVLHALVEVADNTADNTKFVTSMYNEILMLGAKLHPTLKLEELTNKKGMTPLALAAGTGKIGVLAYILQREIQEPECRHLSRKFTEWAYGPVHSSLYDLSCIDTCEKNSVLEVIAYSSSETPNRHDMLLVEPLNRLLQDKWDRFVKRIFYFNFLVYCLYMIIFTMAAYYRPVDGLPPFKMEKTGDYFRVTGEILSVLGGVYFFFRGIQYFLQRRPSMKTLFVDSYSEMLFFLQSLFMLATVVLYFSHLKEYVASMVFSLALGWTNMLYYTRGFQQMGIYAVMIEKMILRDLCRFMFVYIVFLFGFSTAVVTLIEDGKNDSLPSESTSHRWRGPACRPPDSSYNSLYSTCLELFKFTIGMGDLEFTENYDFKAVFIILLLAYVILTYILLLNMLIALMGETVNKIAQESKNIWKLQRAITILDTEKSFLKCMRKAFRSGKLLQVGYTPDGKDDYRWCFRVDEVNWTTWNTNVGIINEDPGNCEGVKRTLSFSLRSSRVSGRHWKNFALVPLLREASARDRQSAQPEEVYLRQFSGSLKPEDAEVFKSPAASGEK
Transient receptor potential cation channel subfamily A member 1, sequence (O75762 whole entry): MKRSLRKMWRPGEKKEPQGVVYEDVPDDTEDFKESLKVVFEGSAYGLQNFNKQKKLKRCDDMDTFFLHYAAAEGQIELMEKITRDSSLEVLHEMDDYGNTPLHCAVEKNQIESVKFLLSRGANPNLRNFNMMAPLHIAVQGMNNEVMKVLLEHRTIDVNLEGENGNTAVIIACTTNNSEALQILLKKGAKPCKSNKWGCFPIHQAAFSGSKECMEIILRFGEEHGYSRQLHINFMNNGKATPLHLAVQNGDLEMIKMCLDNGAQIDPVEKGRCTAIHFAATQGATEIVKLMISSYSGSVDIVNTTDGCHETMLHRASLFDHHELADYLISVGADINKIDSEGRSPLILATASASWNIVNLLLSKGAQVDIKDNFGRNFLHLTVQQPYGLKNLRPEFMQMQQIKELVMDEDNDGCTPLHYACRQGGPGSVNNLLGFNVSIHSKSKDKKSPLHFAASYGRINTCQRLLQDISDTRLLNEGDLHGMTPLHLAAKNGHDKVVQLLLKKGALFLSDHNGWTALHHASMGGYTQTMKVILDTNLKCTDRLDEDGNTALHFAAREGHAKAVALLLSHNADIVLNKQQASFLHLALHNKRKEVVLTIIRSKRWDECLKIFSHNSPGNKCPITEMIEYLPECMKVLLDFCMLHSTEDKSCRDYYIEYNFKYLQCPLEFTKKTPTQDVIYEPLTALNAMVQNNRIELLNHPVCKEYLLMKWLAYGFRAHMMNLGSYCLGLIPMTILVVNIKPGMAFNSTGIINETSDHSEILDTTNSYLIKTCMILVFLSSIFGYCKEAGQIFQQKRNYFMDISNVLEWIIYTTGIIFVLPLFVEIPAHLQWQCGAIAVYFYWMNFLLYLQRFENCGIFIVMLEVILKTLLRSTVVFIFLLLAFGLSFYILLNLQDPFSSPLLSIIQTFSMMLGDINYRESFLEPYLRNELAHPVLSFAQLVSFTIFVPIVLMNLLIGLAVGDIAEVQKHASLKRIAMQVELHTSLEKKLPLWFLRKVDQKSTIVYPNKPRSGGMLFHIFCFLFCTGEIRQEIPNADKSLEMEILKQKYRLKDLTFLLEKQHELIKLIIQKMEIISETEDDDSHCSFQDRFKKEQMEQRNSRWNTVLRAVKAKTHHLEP

In general, Kb refers to the equilibrium dissociation constant of an antagonist, usually derived from a functional assay. As for `CC[C@H]1C[C@@H]2CN3CCc4c([nH]c5ccc(OC)cc45)[C@](C(=O)OC)(C2)[C@H]13` [VOACANGINE], the inhibition entry in assay [1], in assay [6] and in assay [7] was “Active” each time. Also, the result in assay [2], in assay [3] and in assay [4] was inactive. In assay [5], the Kb is 7.94 µM. Also, the inhibition result in assay [8] was “inactive”.
